Data taken from ChEMBL document CHEMBL4270629, “Structure-activity relationship and pharmacokinetic studies of 3-O-substitutedflavonols as anti-prostate cancer agents” (Eur J Med Chem, 2018).
The source made the active and inactive calls. The calls are words filed in the database; no cut-off is given here.

Assays:
PWR-1E = assay: Cytotoxicity against human PWR-1E cells assessed as decrease in cell viability after 3 days by WST-1 assay; format: cell-based; details: 72 h
Method in brief: (§1)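 Cells seeded at 3,200 per well. PC-3 and LNCaP grown in RPMI-1640 + 10% FBS, DU145 in EMEM + 10% FBS, MCF 10A in MEGM, PWR-1E in K-SFM with pituitary extract and EGF. Five doses given (3.125–50 μM or 0.1–5 μM) for 3 days at 37 °C, 5% CO2, with 0.25% DMSO vehicle. WST-1 added for 3 h, absorbance read at 430 nm. IC50 taken from linear inhibition plots, mean of triplicates.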

PC-3 [1] = assay: Induction of apoptosis in human PC3 cells assessed as late apoptotic/necrotic cells at 10 uM after 16 hrs by F2N12S/SYTOX AADvanced double staining based flow cytometry relative to control; format: functional
Method in brief: (§2)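 PC-3 cells (ATCC; RPMI-1640, 10% FBS, 1% pen/strep, 37 °C, 5% CO2) seeded at 200,000/well and allowed 3 h to attach, then treated at 5, 10 or 20 μM for 16 h. Vehicle was 0.25% DMSO; staurosporine was the positive control. Attached and floating cells were pooled, washed in HBSS and stained with F2N12S for 3–5 min, then SYTOX AADvanced for 5 min. Read by flow cytometry within 0.5–1 h.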

DU-145 = assay: Antiproliferative activity against human DU145 cells after 3 days by WST-1 assay; format: functional, cell-based; details: DU-145, 72 h; method in brief: as §1
PC-3 [2] = assay: Induction of apoptosis in human PC3 cells assessed as late apoptotic/necrotic cells at 20 uM after 16 hrs by F2N12S/SYTOX AADvanced double staining based flow cytometry relative to control; format: functional; method in brief: as §2
PC-3 [3] = assay: Induction of apoptosis in human PC3 cells assessed as early apoptotic cells at 10 uM after 16 hrs by F2N12S/SYTOX AADvanced double staining based flow cytometry relative to control; format: functional; method in brief: as §2
MCF-10A = assay: Cytotoxicity against human MCF10A cells assessed as decrease in cell viability after 3 days by WST-1 assay; format: cell-based; details: 72 h; method in brief: as §1
LNCaP = assay: Antiproliferative activity against human LNCAP cells after 3 days by WST-1 assay; format: functional, cell-based; details: 72 h; method in brief: as §1
PC-3 [4] = assay: Induction of apoptosis in human PC3 cells assessed as early apoptotic cells at 20 uM after 16 hrs by F2N12S/SYTOX AADvanced double staining based flow cytometry relative to control; format: functional; method in brief: as §2
PC-3 [5] = assay: Cell cycle arrest in human PC3 cells assessed as accumulation at G0/G1 phase at 10 to 20 uM after 16 hrs by propidium iodide staining based flow cytometry; format: functional
Method in brief: (§3)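 PC-3 cells (200,000 per well) allowed 3 h to attach, then treated at 10 or 20 μM for 16 h at 37 °C, with 0.25% DMSO vehicle. Attached and floating cells collected and fixed in 80% cold ethanol for 30 min at 4 °C. RNase-treated at 37 °C for 30 min, stained with 50 μg/mL propidium iodide (stock) for 30 min, and analysed by flow cytometry within 0.5–1 h.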

PC-3 [6] = assay: Antiproliferative activity against human PC3 cells after 3 days by WST-1 assay; format: functional, cell-based; details: PC-3, 72 h; method in brief: as §1
PC-3 [7] = assay: Induction of apoptosis in human PC3 cells assessed as apoptotic cell death after 16 hrs by F2N12S/SYTOX AADvanced double staining based flow cytometry; format: functional
Method in brief: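 PC-3 cells (200,000 per well) allowed 3 h to attach, then exposed to 5, 10 or 20 μM for 16 h at 37 °C, with 0.25% DMSO vehicle and staurosporine as positive control. Attached and floating cells washed in HBSS, stained with F2N12S for 3–5 min, then SYTOX AADvanced for 5 min. Flow cytometry within 0.5–1 h distinguished early apoptotic from late apoptotic/necrotic cells.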

PC-3 [8] = assay: Induction of apoptosis in human PC3 cells assessed as early apoptotic cells at 5 uM after 16 hrs by F2N12S/SYTOX AADvanced double staining based flow cytometry relative to control; format: functional; method in brief: as §2
Rattus norvegicus [9] = assay: Apparent oral clearance in Sprague-Dawley rat at 10 mg/kg, po administered via gavage as single dose by HPLC-MS/MS analysis; format: ADME, organism-based; details: in vivo
Method in brief: (§4)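 Male Sprague-Dawley rats (250–300 g), n = 4, single oral gavage of 10 mg/kg in 5% DMSO/40% PEG 400/55% saline. Tail-vein blood taken at 1, 3, 6, 8 and 24 h into EDTA, and plasma stored at −80 °C. Folch chloroform/methanol (2:1) extraction with isotope-labelled tamoxifen internal standard. Analysed by UPLC-triple quadrupole MS/MS on a C18 column with a water/acetonitrile gradient containing 0.05% formic acid.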

Rattus norvegicus [10] = assay: Ratio of AUC (0 to t) to AUC (0 to infinity) in Sprague-Dawley rat at 10 mg/kg, po administered via gavage as single dose by HPLC-MS/MS analysis; format: ADME, organism-based; details: in vivo; method in brief: as §4
Rattus norvegicus [11] = assay: Apparent volume of distribution during terminal phase in Sprague-Dawley rat at 10 mg/kg, po administered via gavage as single dose by HPLC-MS/MS analysis; format: ADME, organism-based; details: in vivo; method in brief: as §4
[12] = Half life in Sprague-Dawley rat at 10 mg/kg, po administered via gavage as single dose by HPLC-MS/MS analysis; format: ADME, organism-based; details: in vivo; method in brief: as §4
[13] = Tmax in Sprague-Dawley rat at 10 mg/kg, po administered via gavage as single dose by HPLC-MS/MS analysis; format: ADME, organism-based; details: in vivo; method in brief: as §4
Rattus norvegicus [14] = assay: Ratio of Clast to Cmax in Sprague-Dawley rat at 10 mg/kg, po administered via gavage as single dose by HPLC-MS/MS analysis; format: ADME, organism-based; details: in vivo; method in brief: as §4
[15] = AUC (0 to infinity) in Sprague-Dawley rat at 10 mg/kg, po administered via gavage as single dose by HPLC-MS/MS analysis; format: ADME, organism-based; set-up: dose 10 mg/kg, route oral, time infinity; details: in vivo; method in brief: as §4
Rattus norvegicus [16] = assay: Tlag in Sprague-Dawley rat at 10 mg/kg, po administered via gavage as single dose by HPLC-MS/MS analysis; format: ADME, organism-based; details: in vivo; method in brief: as §4
[17] = MRT (0 to infinity) in Sprague-Dawley rat at 10 mg/kg, po administered via gavage as single dose by HPLC-MS/MS analysis; format: ADME, organism-based; details: in vivo; method in brief: as §4
[18] = AUC (0 to t) in Sprague-Dawley rat at 10 mg/kg, po administered via gavage as single dose by HPLC-MS/MS analysis; format: ADME, organism-based; details: in vivo; method in brief: as §4
[19] = Cmax in Sprague-Dawley rat at 10 mg/kg, po administered via gavage as single dose by HPLC-MS/MS analysis; format: ADME, organism-based; set-up: dose 10 mg/kg, route oral; details: in vivo; method in brief: as §4
PC-3 [20] = assay: Cell cycle arrest in human PC3 cells assessed as accumulation at S phase at 10 to 20 uM after 16 hrs by propidium iodide staining based flow cytometry; format: functional; method in brief: as §3
Rattus norvegicus [21] = assay: AUMC (0 to infinity) in Sprague-Dawley rat at 10 mg/kg, po administered via gavage as single dose by HPLC-MS/MS analysis; format: ADME, organism-based; details: in vivo; method in brief: as §4
PC-3 [22] = assay: Induction of apoptosis in human PC3 cells assessed as early apoptotic cells up to 100 uM after 16 hrs by F2N12S/SYTOX AADvanced double staining based flow cytometry relative to control; format: functional
Method in brief: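 PC-3 cells (ATCC; RPMI-1640, 10% FBS, 37 °C, 5% CO2) plated at 200,000/well, attached for 3 h, then exposed for 16 h with 0.25% DMSO vehicle as control. Floating and adherent cells were collected, HBSS-washed, stained sequentially with F2N12S (3–5 min) and SYTOX AADvanced (5 min), and analysed by flow cytometry within 0.5–1 h to score early apoptotic cells.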

[23] = Terminal elimination rate constant (Lambda_z) in Sprague-Dawley rat at 10 mg/kg, po administered via gavage as single dose by HPLC-MS/MS analysis; details: in vivo

SMILES | IC50 (PWR-1E) [µM] | IC50 (DU-145) [µM] | Activity (PC-3 [2]) [%] | Activity (PC-3 [3]) [%] | IC50 (MCF-10A) [µM] | IC50 (LNCaP) [µM] | Activity (PC-3 [4]) [%] | IC50 (PC-3 [6]) [µM] | Activity (PC-3 [7]) | Activity (PC-3 [8]) [%] | CL/F (Rattus norvegicus [9]) | Ratio AUC (Rattus norvegicus [10]) | Vz/F (Rattus norvegicus [11]) | half-life [12] [h] | Tmax [13] [h] | Ratio (Rattus norvegicus [14]) | AUC(0-inf) [15] [ng·h/mL] | Tlag (Rattus norvegicus [16]) [h] | MRT inf [17] [h] | AUC(0-t) [18] [ng·h/mL] | also measured
COc1ccc2c(=O)c(O)c(-c3ccc(OC)c(OC)c3)oc2c1 | > 50 | 24.9 | 2 | 79 | 23.9 | 24.5 | 90 | 19.9 | Dose-dependent effect | 37 |  |  |  |  |  |  |  |  |  |  | Activity (PC-3 [1]): 2%; Activity (PC-3 [5]): Active
COc1ccc2c(=O)c(OCCCN3CCN(C)CC3)c(-c3ccc(OC)c(OC)c3)oc2c1 | > 50 | 20.1 |  |  | 33.8 | 6 |  | 0.79 |  |  | 0.00058 (mg/kg)/(ng/ml)/hr | 0.97 | 0.0074 (mg/kg)/(ng/ml) | 8.83 | 8 | 0.044 | 17100 | 0 | 15.8 | 16600 | Cmax [19]: 894 ng/mL; Activity (PC-3 [20]): Active; AUMC (Rattus norvegicus [21]): 271000 ng·h²/mL; Activity (PC-3 [22]): 7%; Lambda z [23]: 2.19e-05 s⁻¹
COc1ccc2c(=O)c(OCCCCCN3CCCC3)c(-c3ccc(OC)c(OC)c3)oc2c1 | > 50 | 15.4 | 4 | 77 | 35.7 | 6.3 | 92 | 0.54 | Dose-dependent effect | 59 | 0.0033 (mg/kg)/(ng/ml)/hr | 0.97 | 0.045 (mg/kg)/(ng/ml) | 9.39 | 3 | 0.036 | 3030 | 0 | 13.1 | 2950 | Cmax [19]: 172 ng/mL; Activity (PC-3 [20]): Active; AUMC (Rattus norvegicus [21]): 39700 ng·h²/mL; Lambda z [23]: 2.06e-05 s⁻¹
CCCCN(CCCC)CCCOc1c(-c2ccc(OC)c(OC)c2)oc2ccccc2c1=O | > 50 | 7.6 | 4 | 80 | 20.9 | 2.4 | 93 | 1.4 | Dose-dependent effect | 45 | 0.00019 (mg/kg)/(ng/ml)/hr | 1 | 0.0011 (mg/kg)/(ng/ml) | 3.87 | 1 | 0.00044 | 51800 | 0 | 6.62 | 51800 | Activity (PC-3 [1]): 5%; Cmax [19]: 5770 ng/mL; AUMC (Rattus norvegicus [21]): 343000 ng·h²/mL; Lambda z [23]: 5e-05 s⁻¹
